Measured values from ChEMBL document CHEMBL3217465, “Development of a phosphatase-resistant, L-tyrosine derived LPA1/LPA3 dual antagonist” (Medchemcomm, 2011).
Calls of active or inactive are those of the source. The rule behind the calls is not given here.

Columns and labels:
[1] = target: Lysophosphatidic acid receptor 2 (Homo sapiens) (UniProt Q9HBW0); experiment: Antagonist activity at LPAR2 receptor (unknown origin) assessed as inhibition of LPA-induced [35S]GTPgammaS binding by liquid scintillation counting; assay type: functional
[2] = target: T1, Lysophosphatidic acid receptor 3 (Rattus norvegicus) (UniProt Q8K5E0); experiment: Antagonist activity at LPAR3 in rat glioma C62B cells assessed as inhibition of LPA3 agonist-induced reduction in isoproterenol-stimulated [3H]cAMP accumulation by liquid scintillation counting; assay type: functional, cell-based
T1 sequence (whole entry): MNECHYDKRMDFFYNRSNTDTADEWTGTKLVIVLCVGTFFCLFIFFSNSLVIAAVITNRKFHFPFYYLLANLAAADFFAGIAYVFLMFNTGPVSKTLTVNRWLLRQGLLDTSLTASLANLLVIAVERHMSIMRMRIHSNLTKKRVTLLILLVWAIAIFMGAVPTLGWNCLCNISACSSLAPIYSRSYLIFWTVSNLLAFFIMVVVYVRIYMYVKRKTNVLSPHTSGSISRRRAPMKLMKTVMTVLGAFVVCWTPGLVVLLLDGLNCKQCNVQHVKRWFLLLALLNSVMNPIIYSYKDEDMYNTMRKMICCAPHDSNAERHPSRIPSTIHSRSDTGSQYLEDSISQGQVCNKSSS

[3] = test system: A-431; experiment: Antagonist activity at LPA receptor in human A431 cells assessed as inhibition of LPA-induced intracellular calcium mobilization at 10 uM by Fluo-3 AM-staining based FLIPR assay; assay type: cell-based
Summary of the method: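 A431 human epithelial carcinoma cells, which express LPA1–3 receptor mRNAs, were tested with the test compound at a single concentration of 10 μM against a single concentration of 1-oleoyl LPA. The read-out was inhibition of LPA-induced intracellular calcium release.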

[4] = target: T2, Lysophosphatidic acid receptor 3 (Homo sapiens, UniProt Q9UBY5); experiment: (§1) Competitive antagonist activity at N-terminal 3XHA-tagged human LPA3 receptor overexpressed in CHO cells assessed as inhibition of LPA-induced [35S]GTPgammaS binding by liquid scintillation counting; assay type: functional, cell-based
T2 sequence (Q9UBY5 whole entry): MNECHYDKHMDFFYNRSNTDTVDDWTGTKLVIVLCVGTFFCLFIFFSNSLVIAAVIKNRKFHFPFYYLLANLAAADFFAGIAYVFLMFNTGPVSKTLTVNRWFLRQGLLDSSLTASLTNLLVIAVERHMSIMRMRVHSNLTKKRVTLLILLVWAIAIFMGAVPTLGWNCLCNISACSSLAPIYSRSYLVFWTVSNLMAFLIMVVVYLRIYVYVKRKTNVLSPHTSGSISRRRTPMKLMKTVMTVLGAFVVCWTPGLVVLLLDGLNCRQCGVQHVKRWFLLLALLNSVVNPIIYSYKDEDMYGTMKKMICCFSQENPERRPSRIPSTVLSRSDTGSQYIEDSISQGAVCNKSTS
Summary of the method: (§2)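 GTP[γ-³⁵S] binding was measured in membrane fractions containing hLPA1 or hLPA3 from over-expressing CHO cells. LPA concentration-effect curves were run at increasing antagonist concentrations, and Schild analysis was derived from these curves.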

[5] = target: T3, Lysophosphatidic acid receptor 3 (Homo sapiens) (UniProt Q9UBY5); experiment: as §1; assay type: functional, cell-based; summary of the method: as §2
T3 sequence (whole entry): T2 sequence (Q9UBY5 whole entry)

[6] = target: Lysophosphatidic acid receptor 1 (Homo sapiens, UniProt Q92633); experiment: Competitive antagonist activity at human LPA1 receptor overexpressed in CHO cells assessed as inhibition of LPA-induced [35S]GTPgammaS binding by liquid scintillation counting; assay type: functional, cell-based; summary of the method: as §2
[7] = Half life in Wistar rat at 20 mg/kg, iv by LC-MS/MS analysis; assay type: ADME, organism-based; set-up: dose 20 mg/kg, route intravenous; details: in vivo
[8] = target: Lysophosphatidic acid receptor 1/lysophosphatidic acid receptor 3 (Rattus norvegicus, UniProt Q8K5E0+P61794); experiment: Antagonist activity at LPAR1/LPAR3 in rat glioma C62B cells assessed as inhibition of LPA-induced reduction in isoproterenol-stimulated [3H]cAMP accumulation by liquid scintillation counting; assay type: functional, cell-based
Summary of the method: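 C62B cells were grown to confluence and labelled with [³H]adenine for 1 h to label ATP pools. They were then stimulated for 2 min with isoproterenol (10 μM), with or without 18:1 LPA (100 nM), and with or without antagonist. Antagonist was given at increasing concentrations to obtain dose-response curves of the block of LPA inhibition of cAMP accumulation.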

Lysophosphatidic acid receptor 1, sequence (Q92633 whole entry): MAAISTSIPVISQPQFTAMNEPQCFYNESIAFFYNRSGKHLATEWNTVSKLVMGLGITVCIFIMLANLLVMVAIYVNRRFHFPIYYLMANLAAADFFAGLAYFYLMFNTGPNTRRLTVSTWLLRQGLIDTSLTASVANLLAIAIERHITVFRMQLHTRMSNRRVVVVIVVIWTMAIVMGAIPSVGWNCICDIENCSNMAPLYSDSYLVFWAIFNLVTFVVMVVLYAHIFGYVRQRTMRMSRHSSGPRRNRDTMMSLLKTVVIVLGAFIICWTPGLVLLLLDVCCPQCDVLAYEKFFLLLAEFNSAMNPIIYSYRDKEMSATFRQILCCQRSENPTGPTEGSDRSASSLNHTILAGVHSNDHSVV
Lysophosphatidic acid receptor 2 (Homo sapiens), sequence (Q9HBW0 whole entry): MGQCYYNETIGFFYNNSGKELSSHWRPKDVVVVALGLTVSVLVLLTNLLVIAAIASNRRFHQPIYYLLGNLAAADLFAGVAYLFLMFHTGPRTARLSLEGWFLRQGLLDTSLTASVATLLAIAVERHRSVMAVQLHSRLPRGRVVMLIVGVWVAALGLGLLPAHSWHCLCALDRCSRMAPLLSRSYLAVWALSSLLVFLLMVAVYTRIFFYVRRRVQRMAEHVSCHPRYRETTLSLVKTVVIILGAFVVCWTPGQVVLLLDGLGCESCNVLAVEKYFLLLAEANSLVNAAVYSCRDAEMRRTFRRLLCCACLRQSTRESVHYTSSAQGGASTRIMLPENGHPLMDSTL

Row | Compound | inhibition [3] | Ki [4] [nM] | inhibition [5] | Ki [6] [nM] | inhibition [6] | other results
1 | CCCCCCCCCCCCCCCC(=O)N[C@@H](/C=C/P(=O)(O)O)Cc1ccc(OCc2cc(OCC(F)(F)F)ccn2)cc1 | Active | 512 | Dose-dependent effect | 143 | Dose-dependent effect | inhibition [1]: inactive; inhibition [2]: Dose-dependent effect; half-life [7]: 1.5 h; Ki [8]: 11 nM
2 | CCCCCCCCCCCCCCCC(=O)N[C@H](Cc1ccc(OCc2cc(OCC(F)(F)F)ccn2)cc1)CC(F)P(=O)(O)O (stereo not given in full) | Active |  |  |  |  | 
3 | CCCCCCCCCCCCCCCC(=O)N[C@@H](/C=C(\F)P(=O)(O)O)Cc1ccc(OCc2cc(OCC(F)(F)F)ccn2)cc1 | Active |  |  |  |  | 
4 | CCCCCCCCCCCCCCCCCC(=O)N[C@@H](COP(=O)(O)O)Cc1ccc(OCc2cc(OCC(F)(F)F)ccn2)cc1 |  | 48 |  | 84 |  | 
5 | Cc1noc(-c2ccc(CSCCC(=O)O)cc2)c1NC(=O)OC(C)c1ccccc1Cl (stereo not given) |  |  | Active |  | Active | 
